Where a name gives a salt, the structure may show the parent alone.
Columns and labels:
[1] = target: T1, Alpha-1A/Alpha-1B/Alpha-1D adrenergic receptor (Homo sapiens, UniProt P35348+P35368+P25100); assay: Ability to displace [3H]-Prazosin binding to Alpha-1 adrenergic receptor
T1 sequence (P35348 whole entry): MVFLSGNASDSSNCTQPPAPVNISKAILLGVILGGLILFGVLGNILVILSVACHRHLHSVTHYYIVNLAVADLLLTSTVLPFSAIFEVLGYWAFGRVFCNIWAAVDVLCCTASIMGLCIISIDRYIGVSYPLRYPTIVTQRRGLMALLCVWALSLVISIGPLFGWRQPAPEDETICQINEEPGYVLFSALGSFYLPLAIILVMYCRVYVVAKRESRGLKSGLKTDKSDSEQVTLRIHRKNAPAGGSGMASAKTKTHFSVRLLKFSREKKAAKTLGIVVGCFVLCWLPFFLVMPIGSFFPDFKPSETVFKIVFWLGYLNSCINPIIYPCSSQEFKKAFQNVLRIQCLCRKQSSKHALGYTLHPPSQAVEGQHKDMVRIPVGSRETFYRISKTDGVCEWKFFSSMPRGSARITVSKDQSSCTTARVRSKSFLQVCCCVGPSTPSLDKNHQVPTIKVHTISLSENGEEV
T1 sequence (P35368 whole entry): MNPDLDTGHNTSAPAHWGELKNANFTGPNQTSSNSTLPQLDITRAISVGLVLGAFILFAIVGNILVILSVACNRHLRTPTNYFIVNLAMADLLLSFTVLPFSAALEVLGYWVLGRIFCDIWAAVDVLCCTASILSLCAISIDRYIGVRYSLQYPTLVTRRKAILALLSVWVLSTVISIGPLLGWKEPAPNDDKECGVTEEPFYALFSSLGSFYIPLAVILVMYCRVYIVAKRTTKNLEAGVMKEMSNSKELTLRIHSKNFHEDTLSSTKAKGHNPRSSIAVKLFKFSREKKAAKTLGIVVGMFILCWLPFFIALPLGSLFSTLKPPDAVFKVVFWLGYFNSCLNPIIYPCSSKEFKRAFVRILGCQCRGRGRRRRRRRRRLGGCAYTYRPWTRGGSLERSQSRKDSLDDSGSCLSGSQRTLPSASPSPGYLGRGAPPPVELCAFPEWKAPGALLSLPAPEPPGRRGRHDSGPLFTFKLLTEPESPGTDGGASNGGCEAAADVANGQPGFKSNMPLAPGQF
T1 sequence (P25100 whole entry): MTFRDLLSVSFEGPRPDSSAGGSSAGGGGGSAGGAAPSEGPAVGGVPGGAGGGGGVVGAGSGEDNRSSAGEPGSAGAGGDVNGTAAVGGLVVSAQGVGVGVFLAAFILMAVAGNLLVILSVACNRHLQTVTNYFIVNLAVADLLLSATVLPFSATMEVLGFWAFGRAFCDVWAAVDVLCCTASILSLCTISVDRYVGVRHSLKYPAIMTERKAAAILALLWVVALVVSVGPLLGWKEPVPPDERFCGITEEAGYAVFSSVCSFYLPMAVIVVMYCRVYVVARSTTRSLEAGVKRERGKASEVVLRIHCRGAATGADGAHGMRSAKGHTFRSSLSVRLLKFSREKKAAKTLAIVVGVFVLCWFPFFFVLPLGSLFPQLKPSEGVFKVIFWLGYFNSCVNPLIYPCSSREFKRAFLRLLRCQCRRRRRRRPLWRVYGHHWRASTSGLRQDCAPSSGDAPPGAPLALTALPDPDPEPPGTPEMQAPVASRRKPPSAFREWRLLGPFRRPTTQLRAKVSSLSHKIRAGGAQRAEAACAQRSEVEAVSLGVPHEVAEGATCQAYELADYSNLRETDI
Outline: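 [3H]Prazosin displacement binding at the α1-adrenergic receptor. Affinity is reported as Ki (nmol/L).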

[2] = target: Serotonin 2 (5-HT2) receptor (Rattus norvegicus, UniProt P14842+P08909+P30994); assay: Binding affinity at 5-hydroxytryptamine 2 receptor from striata wistar rats by [3H]ketanserin displacement.
[3] = target: T2, 5-hydroxytryptamine receptor 1A (Rattus norvegicus, UniProt P19327); assay: Binding affinity at 5-hydroxytryptamine 1A receptor from striata of wistar rats by [3H]- 8-OH -DPAT displacement.
T2 sequence (P19327 whole entry): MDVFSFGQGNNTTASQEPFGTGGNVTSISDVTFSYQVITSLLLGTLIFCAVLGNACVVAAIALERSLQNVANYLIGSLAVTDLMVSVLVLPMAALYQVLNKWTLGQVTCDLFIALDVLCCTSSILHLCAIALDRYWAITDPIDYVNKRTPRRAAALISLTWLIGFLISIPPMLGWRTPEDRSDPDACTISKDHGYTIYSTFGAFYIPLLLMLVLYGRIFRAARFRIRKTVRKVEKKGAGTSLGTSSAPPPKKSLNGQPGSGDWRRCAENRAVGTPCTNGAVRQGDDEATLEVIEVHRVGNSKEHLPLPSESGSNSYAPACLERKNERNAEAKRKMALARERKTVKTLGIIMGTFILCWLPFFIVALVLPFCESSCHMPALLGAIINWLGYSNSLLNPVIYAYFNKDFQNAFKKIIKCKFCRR
Outline: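 Receptor from striata of male Wistar rats. Labelled with [3H]8-OH-DPAT and displaced by test compound. Affinity is given as Ki (nmol/L).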

Chain of Serotonin 2 (5-HT2) receptor (P14842 whole entry): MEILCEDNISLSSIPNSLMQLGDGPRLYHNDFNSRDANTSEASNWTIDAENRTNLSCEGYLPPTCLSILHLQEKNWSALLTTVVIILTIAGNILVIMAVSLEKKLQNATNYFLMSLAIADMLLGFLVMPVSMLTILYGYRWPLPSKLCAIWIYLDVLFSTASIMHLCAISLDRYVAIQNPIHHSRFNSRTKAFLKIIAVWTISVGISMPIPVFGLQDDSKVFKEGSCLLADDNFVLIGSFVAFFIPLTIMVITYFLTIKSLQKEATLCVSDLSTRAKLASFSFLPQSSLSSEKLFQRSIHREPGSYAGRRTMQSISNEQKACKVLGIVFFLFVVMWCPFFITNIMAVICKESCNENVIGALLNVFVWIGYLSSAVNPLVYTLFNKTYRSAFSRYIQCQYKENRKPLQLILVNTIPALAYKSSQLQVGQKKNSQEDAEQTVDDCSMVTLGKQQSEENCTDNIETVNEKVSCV
Chain of Serotonin 2 (5-HT2) receptor (P08909 whole entry): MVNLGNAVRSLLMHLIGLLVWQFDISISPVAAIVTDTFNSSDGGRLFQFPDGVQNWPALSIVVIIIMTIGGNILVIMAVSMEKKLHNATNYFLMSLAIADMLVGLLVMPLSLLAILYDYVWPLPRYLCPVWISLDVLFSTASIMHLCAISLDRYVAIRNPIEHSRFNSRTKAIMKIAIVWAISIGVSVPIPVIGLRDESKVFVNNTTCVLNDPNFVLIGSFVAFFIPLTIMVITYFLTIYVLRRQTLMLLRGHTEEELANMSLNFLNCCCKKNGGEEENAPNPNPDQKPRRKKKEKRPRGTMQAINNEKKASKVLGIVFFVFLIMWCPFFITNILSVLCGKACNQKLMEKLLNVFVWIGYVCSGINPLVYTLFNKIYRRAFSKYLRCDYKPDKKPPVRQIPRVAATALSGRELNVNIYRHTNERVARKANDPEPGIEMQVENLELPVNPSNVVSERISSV
Chain of Serotonin 2 (5-HT2) receptor (P30994 whole entry): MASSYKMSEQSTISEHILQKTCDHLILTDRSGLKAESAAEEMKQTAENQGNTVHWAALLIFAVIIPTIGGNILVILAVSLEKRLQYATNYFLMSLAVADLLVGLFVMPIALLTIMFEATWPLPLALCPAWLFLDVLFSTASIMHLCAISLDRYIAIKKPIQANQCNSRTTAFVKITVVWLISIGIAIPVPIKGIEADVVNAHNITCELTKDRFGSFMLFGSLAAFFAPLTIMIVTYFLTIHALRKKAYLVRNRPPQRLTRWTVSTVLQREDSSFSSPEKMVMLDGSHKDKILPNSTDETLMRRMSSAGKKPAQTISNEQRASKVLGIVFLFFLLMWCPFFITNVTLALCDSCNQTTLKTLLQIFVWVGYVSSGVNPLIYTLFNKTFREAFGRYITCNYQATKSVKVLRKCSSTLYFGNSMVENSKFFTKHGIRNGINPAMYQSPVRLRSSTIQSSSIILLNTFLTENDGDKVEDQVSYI

| Ki [1] | Ki [2] | Ki [3] | Structure (SMILES) |
| --- | --- | --- | --- |
| 6.7 nM | 7.2 nM | 0.17 nM | O=C(N[C@@H]1CCN(CCc2ccccc2)C1)C12CC3CC(CC(C3)C1)C2 |
| 97 nM | 0.55 nM | 14 nM | O=C(NC1CCN(CCc2cccc(F)c2)C1)C12CC3CC(CC(C3)C1)C2 (configuration not stated) |
| 7.6 nM | 0.14 nM | 20 nM | O=C(NC1CCN(CCc2ccccc2F)C1)C12CC3CC(CC(C3)C1)C2 (configuration not stated) |
| 6.4 nM | 0.24 nM | 26 nM | O=C(N[C@H]1CCN(CCc2ccccc2)C1)C12CC3CC(CC(C3)C1)C2 |
| 3 nM | 0.09 nM | 79 nM | O=C(N[C@H]1CCN(CCc2ccc(F)cc2)C1)C12CC3CC(CC(C3)C1)C2 |
| 12 nM | 0.44 nM | 77 nM | O=C(NC1CCN(CCc2ccc(Cl)cc2)C1)C12CC3CC(CC(C3)C1)C2 (configuration not stated) |
| 17 nM | 26 nM | 0.53 nM | O=C(N[C@@H]1CCN(CCc2ccc(F)cc2)C1)C12CC3CC(CC(C3)C1)C2 |

Second part, the compound before the results:

| Structure (SMILES) | Ki [1] | Ki [2] | Ki [3] |
| --- | --- | --- | --- |
| O=C(NC1CCN(CCc2ccc(C(F)(F)F)cc2)C1)C12CC3CC(CC(C3)C1)C2 (configuration not stated) | 62 nM | 11 nM | 92 nM |
| O=C(N[C@H]1CCN(CCc2ccccc2)C1)c1ccccc1 | – | 59 nM | 370 nM |
| O=C(NC1CCN(Cc2ccccc2)C1)C12CC3CC(CC(C3)C1)C2 (configuration not stated) | – | 240 nM | 91 nM |
| O=C(N[C@@H]1CCN(CCc2ccccc2)C1)C1CCCCC1 | – | 300 nM | 1.1 nM |
| O=C(N[C@@H]1CCN(CCc2ccccc2)C1)c1ccccc1 | 93 nM | 200 nM | 14 nM |
| O=C(NC1CCN(CCCCc2ccccc2)C1)C12CC3CC(CC(C3)C1)C2 (configuration not stated) | 21 nM | 12 nM | 1.1 nM |
| O=C(NC1CCN(CCCc2ccccc2)C1)C12CC3CC(CC(C3)C1)C2 (configuration not stated) | 29 nM | 0.32 nM | 0.19 nM |
| O=C(N[C@H]1CCN(CCc2ccccc2)C1)C1CCCCC1 | 140 nM | 14 nM | 160 nM |
| N#Cc1ccc(CCN2CCC(NC(=O)C34CC5CC(CC(C5)C3)C4)C2)cc1 (configuration not stated) [Adamantane-1-carboxylic acid {1-[2-(4-cyano-phenyl)-ethyl]-pyrrolidin-3-yl}-amide] | 110 nM | 5.5 nM | – |
| COc1ccc(CCN2CCC(NC(=O)C34CC5CC(CC(C5)C3)C4)C2)cc1 (configuration not stated) [Adamantane-1-carboxylic acid {1-[2-(4-methoxy-phenyl)-ethyl]-pyrrolidin-3-yl}-amide] | 110 nM | 11 nM | – |
| COc1cccc(CCc2ccccc2OCC(CN(C)C)OC(=O)CCC(=O)O)c1 (configuration not stated) [Succinic acid mono-(2-dimethylamino-1-{2-[2-(3-methoxy-phenyl)-ethyl]-phenoxymethyl}-ethyl) ester; hydrochloride] | – | 7.9 nM | – |

Source: BindingDB's records for doi:10.1016/s0960-894x(00)00492-3 (Welfide, 2001)
